# Assay outcomes from PubChem.
# IDH1 mut inh = IDH1 R132H (human) inhibition | O75874 | IDH1 R132H reductase, diaphorase/resazurin fluorescence, 60 min | inhibition, % at 10 µM | 0.18% of 70,000 active; in the data active means inhibition above about 34%; inconclusive means no clear call, values can overlap the other calls; inactive means below about 11%;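 further: 0% = DMSO and 100% = no enzyme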
# GASC1 inh = inhibitors of human demethylase GASC-1 KDM4C; GST-KDM4C 2-372, H3K9me3 peptide, LANCE TR-FRET; inhibition, % at 12.5 µM; 0.15% of 96,000 active;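 active means mean replicate inhibition above about 25%, with at least 55% of replicates also reaching it, limit read from the data, passing the limit was not always enough; inconclusive means only one of those two conditions met; inactive means neither condition met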
# Target sequence (Q9H3R0 2-372 limits assumed): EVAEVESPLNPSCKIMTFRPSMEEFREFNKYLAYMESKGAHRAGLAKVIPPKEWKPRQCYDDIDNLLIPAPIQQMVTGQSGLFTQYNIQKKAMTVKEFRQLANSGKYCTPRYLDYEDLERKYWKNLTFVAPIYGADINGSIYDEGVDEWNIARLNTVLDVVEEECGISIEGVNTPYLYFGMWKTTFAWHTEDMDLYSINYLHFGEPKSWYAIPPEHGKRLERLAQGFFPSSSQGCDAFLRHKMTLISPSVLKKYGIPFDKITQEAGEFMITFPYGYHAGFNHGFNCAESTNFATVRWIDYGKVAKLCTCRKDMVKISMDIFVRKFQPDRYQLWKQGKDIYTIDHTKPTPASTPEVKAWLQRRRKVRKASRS
#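 Test system – GST-tagged GASC-1 (JMJD2C) catalytic fragment, aa 2-372 · Medium – HEPES buffer, pH 7.5, plus ascorbate · Reagent – H3K9me3 peptide with Fe(II)/2OG · Compound – one test concentration per compound · Timing – 30 min reaction, 60 min detection, RT · Technique – TR-FRET with Eu antibody and ULight streptavidin, EDTA stop · Read-out basis – inhibition from TR-FRET ratio decrease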
# T cruzi growth-1 = T. cruzi proliferation inhibition. AID 624255. 5.9% of 77,000 active. inhibition, % at 8.34 µM. T. cruzi beta-gal in NIH3T3, GalScreen luminescence, 90 h;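 active means mean inhibition above about 93%, with at least 55% of replicates each passing it, limit read from the data, passing the limit was not always enough; inconclusive means only one of those two conditions holds; inactive means neither condition holds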
# T cruzi growth-2 = inhibitors of T. cruzi proliferation. 72% of 5,600 active. inhibition, % at 8.35 µM. T. cruzi beta-gal in NIH3T3, GalScreen luminescence, 90 h. AID 651739. shares compounds with T cruzi growth-1;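 active means mean replicate inhibition above about 95% and at least 55% of replicates individually reaching it, limit read from the data; inconclusive means only one of the two criteria is met; inactive means neither criterion is met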
# T cruzi growth-3 = inhibitors of T. cruzi proliferation | T. cruzi beta-gal in NIH3T3, GalScreen luminescence, 90 h | inhibition, % at 2.09 µM | shares compounds with T cruzi growth-1 | 21% of 5,600 active;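 active means mean inhibition above about 95%, with at least 55% of replicates also reaching it, limit read from the data; inconclusive means meets just one of the two conditions; inactive means meets neither condition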;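 further: plate controls were neutral control median for no effect and positive control median for full effect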
# NIH3T3 tox = cytotoxicity in mouse NIH/3T3 fibroblasts; shares compounds with T cruzi growth-1; NIH/3T3 viability, CellTiter-Glo ATP luminescence, 90 h; cytotoxicity (signal decrease), % at 8.35 µM; 14% of 5,600 active; AID 651742;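 active means mean signal decrease across replicates above about 35% based on untreated-well scatter, with enough replicates individually passing, limit read from the data; inconclusive means no rule stated though some were filed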;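 further: 0% = median of neutral control wells and 100% = median of positive control wells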
# NIH3T3 tox 2 = cytotoxicity in mouse NIH/3T3 fibroblasts; shares compounds with T cruzi growth-1; NIH/3T3 viability, CellTiter-Glo ATP luminescence, 90 h; inhibition, % at 24.9 µM; 56% of 5,600 active; AID 651744;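 active means mean loss of cell viability signal at or above a set limit, and enough replicates individually reaching it; inconclusive means meets only the mean limit or only the replicate share; inactive means meets neither condition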;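 further: 0% = median of neutral control wells and 100% = median of positive control wells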
# Starred values were filed as active, the others as inactive; u = inconclusive; x = no result shown; ! = a repeat was not active. Shown is part of a subset that was picked to be rich in hits.
SMILES,IDH1 mut inh,GASC1 inh,T cruzi growth-1,T cruzi growth-2,T cruzi growth-3,NIH3T3 tox,NIH3T3 tox 2
COCC(=O)N1[C@H](CO)[C@@H](c2ccc(C3=CCCCC3)cc2)[C@@H]1C#N,x,-3.6,u,108.5*,2.1,7.1,6.8
O=C(NC1CCCC1)N1CCCCN2[C@@H](CO)[C@@H](c3ccc(-c4ccncc4)cc3)[C@@H]2C1,x,-0.1,105.2*,96.6*,42.0,10.7,-9.0
CC(C)C#Cc1cnc2c(c1)C(=O)N([C@@H](C)CO)C[C@H](C)[C@@H](CN(C)Cc1cncnc1)O2,-0.1,-1.7,97.4*,98.6*,11.4,-15.7,10.6
C[C@H](CO)N1C[C@H](C)[C@H](CN(C)C)Oc2cc(C#CCC3CCCC3)ccc2S1(=O)=O,0.5,0.3,17.5,x,x,x,x
C[C@H](CO)N1C[C@H](C)[C@@H](CN(C)Cc2ccncc2)OCCCC[C@H](C)Oc2ccc(NC(=O)Nc3ccc(C(F)(F)F)cc3)cc2C1=O,-1.1,-0.6,101.5*,103.5*,81.9,-29.1,41.9*
COc1ccc(-c2ccc([C@H]3[C@@H](CO)N(C(=O)CN(C)C)[C@H]3C#N)cc2)cc1,-0.1,-0.3,105.1*,108.5*,21.7,19.6,u
C/C=C/c1ccc([C@@H]2[C@@H](CO)N(C(C)=O)[C@@H]2CNC(=O)CC2CC2)cc1,x,-0.9,u,72.7,13.0,10.8,24.2
C[C@H](CO)N1C[C@H](C)[C@H](CN(C)Cc2ccc(Cl)c(Cl)c2)Oc2ccc(NC(=O)CCCCCC(=O)Nc3ccccc3N)cc2CC1=O,x,-0.2,86.3,x,x,x,x
CC(NCC(O)CP(=O)(O)CC1CCCCC1)c1ccc(Cl)c(Cl)c1 (stereo unspecified),-1.1,x,x,x,x,x,x
C[C@@H]1CN([C@@H](C)CO)C(=O)c2cc(N(C)C)ccc2O[C@@H](C)CCCCO[C@H]1CN(C)Cc1ccc2c(c1)OCO2,x,2.1,105.4*!,22.2,4.6,8.8,6.1
C[C@H]1CN([C@@H](C)CO)S(=O)(=O)c2ccc(-c3cncnc3)cc2O[C@@H]1CN(C)C,-0.2,-1.1,24.2,x,x,x,x
Cc1ccccc1-c1ccc2c(c1)O[C@H](CN(C)Cc1ccncc1)[C@@H](C)CN([C@H](C)CO)S2(=O)=O,-0.1,1.6,93.6,x,x,x,x
C[C@@H]1CCCCO[C@H](CN(C)C(=O)Nc2ccc(C(F)(F)F)cc2)[C@H](C)CN([C@H](C)CO)C(=O)c2cc(NS(=O)(=O)c3ccc(Cl)cc3)ccc2O1,0.8,-5.0,99.1*,u,117.5*,27.5,17.8
N#C[C@H]1[C@@H](c2ccc(C#CC3CCCCC3)cc2)[C@H](CO)N1C(=O)Cc1ccccn1,x,-0.9,99.8*,100.6*,103.6*,-32.7,81.5*
C[C@@H]1CCCCO[C@@H](CN(C)Cc2ccncc2)[C@H](C)CN([C@@H](C)CO)C(=O)c2cc(NS(C)(=O)=O)ccc2O1,3.1,-0.5,39.8,x,x,x,x
CN(C)CC(=O)N1[C@H](C#N)[C@H](c2ccc(C#CC3CCCC3)cc2)[C@@H]1CO,x,0.8,74.8,x,x,x,x
CC(C)CC#Cc1ccc2c(c1)O[C@H](CN(C)S(=O)(=O)c1ccc(F)cc1)[C@@H](C)CN([C@@H](C)CO)S2(=O)=O,-2.2,-1.5,x,x,x,x,x
CS(=O)(=O)Nc1ccc2c(c1)[C@H]1C[C@@H](CC(=O)N3CCc4ccccc4C3)O[C@H](CO)[C@H]1O2,-2.8,2.7,x,x,x,x,x
CCOc1ccc(C)cc1S(=O)(=O)NCc1ccco1,-0.4,x,x,x,x,x,x
Cc1ccccc1S(=O)(=O)N1[C@H](CO)[C@@H](c2ccc(C#CC3CCCC3)cc2)[C@@H]1C#N,x,4.5,x,x,x,x,x
CC(C)NC(=O)Nc1ccc2c(c1)CC(=O)N([C@@H](C)CO)C[C@H](C)[C@H](CN(C)S(=O)(=O)c1cccs1)O2,-0.5,-0.6,43.3,x,x,x,x
O=C(C1CCCC1)N1CC[C@@H]2[C@H](CO)Nc3ccc(-c4cccc(F)c4)cc3[C@@H]21,x,-4.6,x,x,x,x,x
COc1ccc(S(=O)(=O)N(C)C[C@@H]2OCCCC[C@@H](C)Oc3ccc(NS(=O)(=O)c4ccc(Cl)cc4)cc3C(=O)N([C@@H](C)CO)C[C@@H]2C)cc1,x,-0.9,x,x,x,x,x
CCC(=O)N(C)C[C@H]1Oc2cc(C#CCC3CCCC3)ccc2S(=O)(=O)N([C@@H](C)CO)C[C@@H]1C,5.8,-0.8,127.8*,105.6*,93.9,43.2*,104.7*
O=C(Nc1ccc2c(c1)[C@@H]1C[C@@H](CC(=O)N3CCc4ccccc4C3)O[C@@H](CO)[C@@H]1O2)Nc1ccccc1F,24.0,11.8,x,x,x,x,x
SMILES,IDH1 mut inh,GASC1 inh,T cruzi growth-1,T cruzi growth-2,T cruzi growth-3,NIH3T3 tox,NIH3T3 tox 2
Cc1noc(C)c1NC(=O)Nc1ccc2c(c1)C(=O)N([C@@H](C)CO)C[C@@H](C)[C@H](CN(C)C(=O)Nc1ccc(F)cc1)O2,2.5,0.2,10.1,x,x,x,x
O=C(Nc1ccc(F)cc1)N1CC(=O)N2[C@H](CO)[C@H](c3ccc(C#Cc4cccnc4)cc3)[C@H]2C1,x,0.2,x,x,x,x,x
O=C(NC[C@H]1[C@H](c2ccccc2)[C@@H](CO)N1C(=O)C1CC1)NC1CCCC1,x,-0.6,117.1*,62.5,20.2,-1.7,5.1
CCCN(C)C[C@H]1Oc2ncc(-c3cccc(C(=O)N(C)C)c3)cc2C(=O)N([C@@H](C)CO)C[C@H]1C,-2.1,-0.4,10.1,x,x,x,x
O=C(Nc1cc(F)ccc1F)N1CCCCN2[C@@H](CO)[C@H](c3ccc(-c4cncnc4)cc3)[C@@H]2C1,x,-0.1,98.1*,68.7,18.2,23.6,11.0
O=C(NCCN1CCCCC1)[C@H]1N[C@H]2c3ccc(-c4ccncc4)c(=O)n3C[C@H]2[C@@H]1CO,x,-1.6,101.8*,-43.0,-1.2,-5.2,-21.4
O=C(C[C@H]1C[C@H]2c3cc(NC(=O)Nc4ccccc4)ccc3O[C@H]2[C@@H](CO)O1)NCc1ccccn1,0.7,-4.5,-4.8,x,x,x,x
O=C(C1CCC1)N1CC[C@@H]2[C@H]1c1cc(-c3cccc(F)c3)ccc1N[C@@H]2CO,x,0.5,101.0*,104.6*,108.7*,12.1,73.9*
C[C@@H]1CCCCO[C@H](CN(C)S(=O)(=O)c2ccc(Cl)cc2)[C@H](C)CN([C@@H](C)CO)C(=O)c2cc(NC(=O)C3CCCCC3)ccc2O1,x,0.5,107.9*,103.2*,83.9,-8.3,23.7
CCCN1C[C@H](C)[C@H](OC)CN(C)C(=O)c2ccc(NC(=O)Nc3c(C)noc3C)cc2OC[C@@H]1C,-0.1,1.9,0.6,x,x,x,x
C[C@H]1CN([C@@H](C)CO)S(=O)(=O)c2ccc(C#CCN(C)C)cc2O[C@H]1CN(C)Cc1ccc(F)cc1,-1.6,3.9,39.2,x,x,x,x
